Key:
[1] = test system: Leishmania donovani; test: Antileishmanial activity against Leishmania donovani amastigotes in CD1 mouse macrophage; type: functional, organism-based; conditions: for EC50: read-out: ED50 (the source's name)
Method in brief: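 Peritoneal macrophages from starch-induced CD1 mice, kept 24 h in RPMI1640 + 10% HIFCS at 37 °C, 5% CO2. Infected with L. donovani MHOM/ET/67/L82 amastigotes from hamster spleen at 5 parasites:1 macrophage. After 24 h, drug exposure for 5 days, overlay replaced day 3. Top concentration 30 µg/mL, quadruplicate. Slides methanol-fixed, Giemsa-stained, counted microscopically. ED50 by curve fitting.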

[2] = test system: Trypanosoma cruzi; test: Antitrypanosomal activity against Trypanosoma cruzi trypomastigotes in CD1 mouse macrophage; type: functional; conditions: read-out: ED50 (the source's name)
Method in brief: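 Starch-induced CD1 peritoneal macrophages plated at 4 × 10^5/mL, infected after 24 h with T. cruzi Tulahuan LAC-Z trypomastigotes. 24 h later, drug exposure for 3 days. ED50 by curve fitting.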

[3] = test system: Trypanosoma brucei rhodesiense; test: Antitrypanosomal activity against Trypanosoma brucei rhodesiense trypomastigotes; type: functional; conditions: read-out: ED50 (the source's name)
Method in brief: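 Bloodstream-form STIB900 trypomastigotes grown in HMI-18 + 15% HIFCS at 37 °C, 5% CO2. Seeded at 2 × 10^5/mL onto drug dilutions (top 30 µg/mL) for 72 h. Alamar Blue read 5-6 h later by fluorescence (ex/em 530/585 nm). ED50 by curve fitting.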

[4] = test system: Plasmodium falciparum; test: Antimalarial activity against Plasmodium falciparum 3D7; type: functional, organism-based; conditions: read-out: ED50 (the source's name)
Method in brief: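 Synchronized ring-stage 3D7 culture at 1% parasitemia in RPMI 1640, 5% hematocrit, 37 °C, 5% CO2. Top final drug concentration 30 µg/mL. After 24 h, (3H)-hypoxanthine added (0.2 µCi/well), then 48 h further incubation. Plates freeze/thawed and harvested, and hypoxanthine uptake counted. ED50 by curve fitting.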

[5] = test system: KB; test: Cytotoxicity against KB cell line; type: functional; conditions: Homo sapiens, read-out: TD50 (the source's name)

Molecule	EC50 [1] [µM]	EC50 [2] [µM]	EC50 [3] [µM]	EC50 [4] [µM]	CC50 [5] [µM]	ED50 [1] [µM]
CC(=O)O[C@H]1CC[C@@]2(C)C(=CCC3[C@@H]4CC[C@H]([C@H](C)CNCC[C@H](NC(=O)OC(C)(C)C)C(=O)O)[C@@]4(C)CC[C@@H]32)C1 (stereo not given in full)	> 53	13.2	> 52			
COC(=O)CNC[C@@H](C)[C@H]1CC[C@H]2C3CC=C4C[C@@H](OC(C)=O)CC[C@]4(C)[C@H]3CC[C@]12C (stereo not given in full)		5.61	7.85	> 67.3	94.5	
C[C@H](CNCCC[C@H](NC(=O)OCc1ccccc1)C(=O)O)[C@H]1CC[C@H]2C3CC=C4C[C@@H](O)CC[C@]4(C)[C@H]3CC[C@]12C (stereo not given in full)		> 52	> 52	51	417	
C[C@H](C(=O)NCCC[C@H](N)C(=O)O)[C@H]1CC[C@H]2C3CC=C4C[C@@H](O)CC[C@]4(C)[C@H]3CC[C@]12C (stereo not given in full)	> 65	> 65	2.38		651	
C[C@H](C(=O)NCCC[C@H](NC(=O)OCc1ccccc1)C(=O)O)[C@H]1CC[C@H]2C3CC=C4C[C@@H](O)CC[C@]4(C)[C@H]3CC[C@]12C (stereo not given in full)	> 50	> 50	1.33		32	
C[C@H](C(=O)NCCCCCCC(=O)O)[C@H]1CC[C@H]2C3CC=C4C[C@@H](O)CC[C@]4(C)[C@H]3CC[C@]12C (stereo not given in full)	> 63	34.5	2.32	> 63	252	
C[C@H](CNCCCC(=O)O)[C@H]1CC[C@H]2C3CC=C4C[C@@H](O)CC[C@]4(C)[C@H]3CC[C@]12C (stereo not given in full)	> 72	47.3	14.4	56.5	451	
C[C@H](C(=O)NCC[C@H](NC(=O)OC(C)(C)C)C(=O)O)[C@H]1CC[C@H]2C3CC=C4C[C@@H](O)CC[C@]4(C)[C@H]3CC[C@]12C (stereo not given in full)	> 55	11.2	> 55		1270	
C[C@H](C(=O)NCCCCCC(=O)O)[C@H]1CC[C@H]2C3CC=C4C[C@@H](O)CC[C@]4(C)[C@H]3CC[C@]12C (stereo not given in full)	> 65	11.4	10.4	> 65	303	
C[C@H](CNCCCCCCC(=O)O)[C@H]1CC[C@H]2C3CC=C4C[C@@H](O)CC[C@]4(C)[C@H]3CC[C@]12C (stereo not given in full)	> 65	44.9	47.6	> 65	72	
C[C@H](CNCCCCCCCC(=O)O)[C@H]1CC[C@H]2C3CC=C4C[C@@H](O)CC[C@]4(C)[C@H]3CC[C@]12C (stereo not given in full)	26.4	38.4	10.6	> 63	> 633	
C[C@H](C(=O)NCCC(=O)O)[C@H]1CC[C@H]2C3CC=C4C[C@@H](O)CC[C@]4(C)[C@H]3CC[C@]12C (stereo not given in full)		> 72	> 72	> 72	615	
CC(=O)O[C@H]1CC[C@@]2(C)C(=CCC3[C@@H]4CC[C@H]([C@H](C)CNCCCCCCCC(=O)O)[C@@]4(C)CC[C@@H]32)C1 (stereo not given in full)		21	9.11	> 58	59	
CC(=O)O[C@H]1CC[C@@]2(C)C(=CCC3[C@@H]4CC[C@H]([C@H](C)CNCCCCCC(=O)O)[C@@]4(C)CC[C@@H]32)C1 (stereo not given in full)	> 62	> 62	55.2	> 62	433	
C[C@H](C(=O)NC[C@H](NC(=O)OC(C)(C)C)C(=O)O)[C@H]1CC[C@H]2C3CC=C4C[C@@H](O)CC[C@]4(C)[C@H]3CC[C@]12C (stereo not given in full)	> 56	> 56	34.3		109	
COC(=O)CCCCNC[C@@H](C)[C@H]1CC[C@H]2C3CC=C4C[C@@H](OC(C)=O)CC[C@]4(C)[C@H]3CC[C@]12C (stereo not given in full)	> 62	11.7	0.032	8.65	26.1	

Molecule	EC50 [1] [µM]	EC50 [2] [µM]	EC50 [3] [µM]	EC50 [4] [µM]	CC50 [5] [µM]	ED50 [1] [µM]
C[C@H](C(=O)NCCCCC(=O)O)[C@H]1CC[C@H]2C3CC=C4C[C@@H](O)CC[C@]4(C)[C@H]3CC[C@]12C (stereo not given in full)	> 67	32.9	7.85	> 67	561	
N=C(N)c1ccc(OCCCCCOc2ccc(C(=N)N)cc2)cc1 [PENTAMIDINE]			0.001			
C[C@H](CNCCCCC(=O)O)[C@H]1CC[C@H]2C3CC=C4C[C@@H](O)CC[C@]4(C)[C@H]3CC[C@]12C (stereo not given in full)	> 70	66.2	30.1	> 70	> 695	
CC(=O)O[C@H]1CC[C@@]2(C)C(=CCC3[C@@H]4CC[C@H]([C@H](C)C(=O)NCCC[C@H](NC(=O)OCc5ccccc5)C(=O)O)[C@@]4(C)CC[C@@H]32)C1 (stereo not given in full)	> 47	> 47	1.7	> 47	147	
CC(=O)O[C@H]1CC[C@@]2(C)C(=CCC3[C@@H]4CC[C@H]([C@H](C)C(=O)NC[C@H](NC(=O)OC(C)(C)C)C(=O)O)[C@@]4(C)CC[C@@H]32)C1 (stereo not given in full)	> 52	8.7	2.68			
C[C@]12CC[C@H](O)C[C@@H]1CC[C@@H]1[C@@H]2CC[C@@]2(C)[C@H]1CC[C@@H]2[C@@](C)(O)C1CCCCN1 (stereo not given in full)	8.9	7.4	3.3		11.9	
CC(=O)O[C@H]1CC[C@@]2(C)C(=CCC3[C@@H]4CC[C@H]([C@H](C)CNC[C@H](NC(=O)OC(C)(C)C)C(=O)O)[C@@]4(C)CC[C@@H]32)C1 (stereo not given in full)	> 54	4.64	> 54			
CCN(CC)CCCC(C)Nc1ccnc2cc(Cl)ccc12 (stereo not given) [CHLOROQUINE]				0.003		
C[C@H](C(=O)NCCCC[C@H](NC(=O)OCc1ccccc1)C(=O)O)[C@H]1CC[C@H]2C3CC=C4C[C@@H](O)CC[C@]4(C)[C@H]3CC[C@]12C (stereo not given in full)	> 49	> 49	1.8		276	
pentostam						> 10
C[C@H](CNC[C@H](NC(=O)OC(C)(C)C)C(=O)O)[C@H]1CC[C@H]2C3CC=C4C[C@@H](O)CC[C@]4(C)[C@H]3CC[C@]12C (stereo not given in full)		> 58	> 58	5.76	86.1	
C[C@H](C(=O)NCC(=O)O)[C@H]1CC[C@H]2C3CC=C4C[C@@H](O)CC[C@]4(C)[C@H]3CC[C@]12C (stereo not given in full)		> 74	> 74	> 74	> 743	
CC(=O)O[C@H]1CC[C@@]2(C)C(=CCC3[C@@H]4CC[C@H]([C@H](C)C(=O)NCC[C@H](NC(=O)OC(C)(C)C)C(=O)O)[C@@]4(C)CC[C@@H]32)C1 (stereo not given in full)	> 51	26.8	17.5			
CC(=O)O[C@H]1CC[C@@]2(C)C(=CCC3[C@@H]4CC[C@H]([C@H](C)CNCCC[C@H](NC(=O)OCc5ccccc5)C(=O)O)[C@@]4(C)CC[C@@H]32)C1 (stereo not given in full)	> 48	18.5	17.4			
COC(=O)[C@@H](N)CCCCNC(=O)[C@@H](C)[C@H]1CC[C@H]2C3CC=C4C[C@@H](O)CC[C@]4(C)[C@H]3CC[C@]12C (stereo not given in full)	25	11.2	0.55		42	

Source: ChEMBL document CHEMBL1137377, “Evaluation of azasterols as anti-parasitics” (J Med Chem, 2006)
